Tests used:
Candida albicans [1] = assay: Antifungal activity against Candida albicans cgmcc2.2086 measured after 48 hrs in presence of ZnCl by broth microdilution method; format: functional; settings: cgmcc2.2086, 48 h
Escherichia coli [2] = assay: Antibacterial activity against Escherichia coli K88 measured after 24 hrs; format: functional; settings: K88, 24 h
Method in brief: (§1)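 Broth microdilution adapted from NCCLS. Mid-log bacteria were diluted in MHB to a final (0.5–1) × 10^5 CFU mL−1. Peptides were serially diluted in 0.2% BSA and mixed with an equal volume of cells. After 24 h at 37 °C, MIC was read at A492 as the lowest concentration inhibiting 95% of growth. At least three independent experiments, each with three technical replicates.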

Salmonella typhimurium [3] = assay: Bactericidal activity against Salmonella typhimurium ATCC 14028 incubated for 24 hrs followed by replating on agar plate and measured after overnight incubation; format: functional, Salmonella enterica subsp. enterica serovar Typhimurium; settings: Salmonella enterica, ATCC 14028, 24 h; read-out: MBC>99.9
Method in brief: (§2)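 Mid-log bacteria diluted in MHB to (0.5–1) × 10^5 CFU/mL and mixed 1:1 with peptide serially diluted in 0.2% BSA. After 24 h at 37 °C, 50 μL of each mixture was plated on agar and incubated overnight. MBC taken as the lowest concentration killing >99.9% of cells. At least three independent experiments, each with three technical replicates.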

Salmonella typhimurium [4] = assay: Bactericidal activity against Salmonella typhimurium C7731 incubated for 24 hrs followed by replating on agar plate and measured after overnight incubation; format: functional, Salmonella enterica subsp. enterica serovar Typhimurium; settings: Salmonella enterica, C7731, 24 h; read-out: MBC>99.9; method in brief: as §2
Staphylococcus aureus [5] = assay: Antibacterial activity against Staphylococcus aureus ATCC 29213 measured after 18 to 24 hrs in presence of MgCl2; format: functional
[6] = Conformational stability in 50% trifluoro-ethyl alcohol assessed as alpha-helical structural propensity by measuring absorption spectra at minimum dichroic band at 35 uM by CD spectra analysis; format: physicochemical
Method in brief: (§3)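 CD spectra from 190 to 250 nm of peptide at 35 μM in 10 mM PBS, 30 mM SDS micelles or 50% TFE, recorded in a 1.0-mm quartz cell. Ellipticity was converted to mean residue ellipticity. Three independent scans, each averaged over more than 3 runs.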

Escherichia coli [7] = assay: Bactericidal activity against Escherichia coli UB1005 incubated for 24 hrs followed by replating on agar plate and measured after overnight incubation; format: functional; settings: UB1005, 24 h, read-out: MBC>99.9; method in brief: as §2
Salmonella typhimurium [8] = assay: Antibacterial activity against Salmonella typhimurium C7731 measured after 24 hrs; format: functional, Salmonella enterica subsp. enterica serovar Typhimurium; settings: Salmonella enterica, C7731, 24 h; method in brief: as §1
[9] = Therapeutic index, ratio of MHC10 for hemolytic activity in human RBC to MIC95 against Staphylococcus epidermidis ATCC 12228; format: toxicity; settings: human red blood cells (erythrocytes), read-out: TI
Method in brief: (§4)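 Therapeutic index = MHC divided by MIC. MHC is the lowest concentration giving >10% lysis of human RBC (1 h, 37 °C, 1-128 µM, A576). MIC is 95% growth inhibition by broth microdilution: bacteria in MHB 24 h at 37 °C; Candida in MOPS-buffered RPMI 1640 at (0.5–1) × 10^3 CFU mL−1, 48 h at 28 °C.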

[10] = Therapeutic index, ratio of MHC10 for hemolytic activity in human RBC to MIC95 against Escherichia coli ATCC 25922; format: toxicity; settings: human red blood cells (erythrocytes), pooled result: one value given for 9 cell lines, strains, targets or settings, read-out: TI; method in brief: as §4
[11] = Conformational stability in pH 7.4 sodium phosphate buffer assessed as absorption spectra at minimum dichroic band at 35 uM by CD spectra analysis; format: physicochemical; settings: pH 7.4, 35 µM; method in brief: as §3
[12] = Cytotoxicity against mouse RAW264.7 cells assessed as cell viability at 2 to 64 uM measured after 18 to 24 hrs by MTT assay relative to control; format: cell-based; settings: RAW264.7 cells, read-out: Activity
Method in brief: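 MTT assay: RAW264.7 cells seeded at 1.0–2.0×10^4 per well and exposed to peptide (2–64 µM) for 18–24 h at 37 °C in 5% CO2. MTT (0.5 mg/mL) added for 4 h, formazan dissolved in DMSO, read at 570 nm. At least three independent experiments with triplicate wells.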

Escherichia coli [13] = assay: Bactericidal activity against Escherichia coli 078 incubated for 24 hrs followed by replating on agar plate and measured after overnight incubation; format: functional; settings: Escherichia coli, 078, 24 h; read-out: MBC>99.9
Method in brief: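 After the 24 h, 37 °C MHB microdilution (0.5–1 × 10^5 CFU mL−1 inoculum, peptides diluted in 0.2% BSA), 50 μL from each well was plated on agar and incubated overnight. MBC was taken as the lowest concentration killing >99.9% of cells. Three or more independent experiments, each with triplicate technical replicates.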

Candida albicans [14] = assay: Antifungal activity against Candida albicans cgmcc2.2086 measured after 48 hrs in presence of CaCl by broth microdilution method; format: functional; settings: cgmcc2.2086, 48 h
[15] = Therapeutic index, ratio of MHC10 for hemolytic activity in human RBC to MIC95 against Candida albicans cgmcc2.2086; format: toxicity; settings: human red blood cells (erythrocytes), read-out: TI; method in brief: as §4
Candida tropicalis = assay: Fungicidal activity against Candida tropicalis cgmcc2.1975 incubated for 48 hrs followed by replating on YM agar plate and measured after 48 hrs; format: functional
Method in brief: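 Yeast diluted in MOPS-buffered RPMI 1640 to (0.5–1) × 10^3 CFU/mL (CLSI M27-A2, modified) and mixed 1:1 with peptide serially diluted in 0.2% BSA. After 48 h at 28 °C, 50 μL per well was plated on YM agar and incubated 48 h at 28 °C. MFC taken as the lowest concentration killing ≥99.9% of cells. Three or more independent experiments, triplicate wells.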

Escherichia coli [16] = assay: Bactericidal activity against Escherichia coli K88 incubated for 24 hrs followed by replating on agar plate and measured after overnight incubation; format: functional; settings: K88, 24 h, read-out: MBC>99.9; method in brief: as §2
Escherichia coli [17] = assay: Antibacterial activity against Escherichia coli ATCC 25922 measured after 18 to 24 hrs in presence of KCl; format: functional
[18] = Antibacterial activity against Salmonella pullorum ATCC 7913 measured after 24 hrs; format: functional, Salmonella enterica subsp. enterica serovar Pullorum; settings: Salmonella enterica, ATCC 7913, 24 h; method in brief: as §1
Staphylococcus aureus [19] = assay: Antibacterial activity against methicillin-resistant Staphylococcus aureus ATCC 43300 measured after 24 hrs; format: functional; settings: ATCC 43300, 24 h
Method in brief: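 Broth microdilution modified from NCCLS. Mid-log bacteria at (0.5–1) × 10^5 CFU mL−1 in MHB, mixed with peptides serially diluted in 0.2% BSA. Incubated 24 h at 37 °C, read at A492. MIC taken as lowest concentration giving 95% growth inhibition. At least three independent experiments, each with three technical replicates.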

Candida parapsilosis = assay: Antifungal activity against Candida parapsilosis cgmcc2.3989 measured after 48 hrs by broth microdilution method; format: functional; settings: Lodderomyces parapsilosis, cgmcc2.3989, 48 h
Method in brief: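 Modified CLSI M27-A2 microdilution. Yeast colonies were diluted in MOPS-buffered RPMI 1640 to a final (0.5–1) × 10^3 CFU mL−1 and mixed with an equal volume of peptide serially diluted in 0.2% BSA. After 48 h at 28 °C, MIC was read at A492 as the lowest concentration inhibiting 95% of growth. At least three independent experiments, each with three technical replicates.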

Escherichia coli [20] = assay: Antibacterial activity against Escherichia coli ATCC 25922 measured after 18 to 24 hrs in presence of NH4Cl; format: functional

Row | Substance | MIC95 (Candida albicans [1]) | MIC95 (Escherichia coli [2]) | MBC (Salmonella typhimurium [3]) | MBC (Salmonella typhimurium [4]) | MIC95 (Staphylococcus aureus [5]) | Activity [6] | MBC (Escherichia coli [7]) | MIC95 (Salmonella typhimurium [8]) | selectivity ratio [9] | selectivity ratio [10] | Wavelength of minimum CD band [11] | viability at up to 64 µM [12] | MBC (Escherichia coli [13]) | MIC95 (Candida albicans [14]) | selectivity ratio [15] | MFC<=99.9 (Candida tropicalis) | MBC (Escherichia coli [16]) | MIC95 (Escherichia coli [17]) | MIC95 [18] | MIC95 (Staphylococcus aureus [19]) | other results
1 | H-AARIILRWFRR-NH2 | 8 µM | 2 µM | 8 µM | 8 µM | 4 µM | 208 to 222 nm | 4 µM | 4 µM | 53.8 | 87.1 | 200 nm | 90 to 100% | 4 µM | 32 µM | 50.8 | 4 µM | 4 µM | 2 µM | 4 µM | 8 µM | MIC95 (Candida parapsilosis): 4 µM; MIC95 (Escherichia coli [20]): 2 µM
2 | H-AARIILRWRFR-NH2 | 8 µM | 2 µM | 4 µM | 4 µM | 2 µM | 208 to 222 nm | 4 µM | 4 µM | 215 | 94.1 | 200 nm | 90 to 100% | 2 µM | 32 µM | 50.8 | 4 µM | 4 µM | 2 µM | 2 µM | 1 µM | MIC95 (Candida parapsilosis): 4 µM; MIC95 (Escherichia coli [20]): 4 µM
3 | H-AARIILRARFR-NH2 | 16 µM | 2 µM | 4 µM | 8 µM | 8 µM | 208 to 222 nm | 4 µM | 4 µM | 90.5 | 69.1 | 200 nm | 90 to 100% | 4 µM | 64 µM | 25.4 | 4 µM | 4 µM | 8 µM | 4 µM | 2 µM | MIC95 (Candida parapsilosis): 16 µM; MIC95 (Escherichia coli [20]): 2 µM
4 | H-AARIILRLRFR-NH2 | 8 µM | 4 µM | 8 µM | 8 µM | 2 µM | 208 to 222 nm | 8 µM | 4 µM | 128 | 64 | 200 nm | 90 to 100% | 8 µM | 32 µM | 50.8 | 4 µM | 8 µM | 8 µM | 4 µM | 2 µM | MIC95 (Candida parapsilosis): 4 µM; MIC95 (Escherichia coli [20]): 4 µM
